As usually defined, the pIC50 is the IC50 on a negative log10 scale, so that one unit is a factor of ten.

We go through one compound from ChEMBL document CHEMBL4359903, “1,2,4-Oxadiazole derivatives targeting EGFR and c-Met degradation in TKI resistant NSCLC” (Eur J Med Chem, 2019).

For one assay, the system named is A549. As to the kind of experiment: Cell cycle arrest in human A549 cells assessed as increase in accumulation of cells at G2/M phase at 0.2 to 0.6 uM incubated for 48 hrs by propidium iodide based flow cytometry. It is filed as functional. In outline:
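Cells plated at 3 × 10^5 per 6-cm dish and left overnight, then treated for 24 h and 48 h. Pellets fixed in 70% ethanol and stained with 40 µg/ml propidium iodide plus 20 µg/ml RNase A, 30 min on ice in the dark. DNA content read on a FACSCalibur flow cytometer.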
On the technique in general: A flow cytometer gives signals particle by particle.

Assay [1] deals with NCI-H1975. As to the kind of experiment: Antitumor activity against human NCI-H1975 cells harbouring EGFR L858R/T790M double mutant xenografted in athymic Nude-Foxn1nu BALB/c mouse assessed as reduction in EGFR expression in tumor lysates administered once daily via oral gavage for 20 days measured on day 20 by Western blot analysis. It is filed as functional. As to conditions: Neoplasm, Lysate. In outline: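 H1975 xenografts in nude mice gavaged daily for 20 days with vehicle, 50 or 150 mg/kg. At study end mice were killed by CO2, and tumor lysates from four representative tumors per group were immunoblotted for EGFR and c-Met. Band intensities quantified by densitometry.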

For assay [2], the system named is NCI-H1975. The assay is described as follows: Antitumor activity against human NCI-H1975 cells harbouring EGFR L858R/T790M double mutant xenografted in athymic Nude-Foxn1nu BALB/c mouse assessed as tumor growth inhibition at 150 mg/kg, po administered once daily via gavage for 20 days measured twice a week by caliper method relative to control. It is filed as functional. The settings on record: 480 h, read-out: TGI. The procedure, abridged:
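Female Balb/c nude mice, 5 weeks old, injected subcutaneously in the right flank with 10^6 H1975 cells in 0.1 ml. Randomized at about 50 mm3, n = 8 per group. Gavaged once daily for 20 days with vehicle (10% DMSO/0.1% Tween 80/0.5% methylcellulose in sterile water) or 50 or 150 mg/kg. Calipers, V = width² × length × 0.52; volume and body weight twice weekly; Student's t-test.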
A general note: Xenograft models place foreign cells or tissue in a host animal.

Another assay relates to PC-9. As to the kind of experiment: Antiproliferative activity against human PC9 cells harbouring EGFR delE746-A750 mutant assessed as reduction in cell viability incubated for 72 hrs by MTT assay. It is filed as functional, cell-based. The settings on record: PC-9, 72 h. In general terms: Tetrazolium assays rely on reduction of a dye to a coloured formazan, in cell work by metabolically active cells.

Assay [3] concerns the target Hepatocyte growth factor receptor (Homo sapiens) (UniProt P08581). The assay is described as follows: Induction of c-MET degradation in human CL68 cells harbouring EGFR delE746-A750/T790M assessed as reduction in c-Met expression at 0.2 to 0.6 uM incubated for 48 hrs by Western blot analysis. It is filed as cell-based. The procedure, abridged: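 After 48 h treatment, cells were scraped and lysed in 1% SDS, 50 mM Tris-HCl pH 8.0, 10 mM EDTA with protease and phosphatase inhibitors. Lysates sonicated, protein measured by BCA, equal amounts run on SDS-PAGE and blotted to nitrocellulose. Primary antibodies (EGFR, c-Met, S473-Akt, Akt, GAPDH) used at 1:1000 overnight at 4 °C, HRP secondaries at 1:5000, ECL detection.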

pIC50: −log10 of the molar value. Calls of active or inactive are those of the source. The calls are words filed in the database; no cut-off is given here.

Chain of Hepatocyte growth factor receptor (Homo sapiens) (P08581 whole entry): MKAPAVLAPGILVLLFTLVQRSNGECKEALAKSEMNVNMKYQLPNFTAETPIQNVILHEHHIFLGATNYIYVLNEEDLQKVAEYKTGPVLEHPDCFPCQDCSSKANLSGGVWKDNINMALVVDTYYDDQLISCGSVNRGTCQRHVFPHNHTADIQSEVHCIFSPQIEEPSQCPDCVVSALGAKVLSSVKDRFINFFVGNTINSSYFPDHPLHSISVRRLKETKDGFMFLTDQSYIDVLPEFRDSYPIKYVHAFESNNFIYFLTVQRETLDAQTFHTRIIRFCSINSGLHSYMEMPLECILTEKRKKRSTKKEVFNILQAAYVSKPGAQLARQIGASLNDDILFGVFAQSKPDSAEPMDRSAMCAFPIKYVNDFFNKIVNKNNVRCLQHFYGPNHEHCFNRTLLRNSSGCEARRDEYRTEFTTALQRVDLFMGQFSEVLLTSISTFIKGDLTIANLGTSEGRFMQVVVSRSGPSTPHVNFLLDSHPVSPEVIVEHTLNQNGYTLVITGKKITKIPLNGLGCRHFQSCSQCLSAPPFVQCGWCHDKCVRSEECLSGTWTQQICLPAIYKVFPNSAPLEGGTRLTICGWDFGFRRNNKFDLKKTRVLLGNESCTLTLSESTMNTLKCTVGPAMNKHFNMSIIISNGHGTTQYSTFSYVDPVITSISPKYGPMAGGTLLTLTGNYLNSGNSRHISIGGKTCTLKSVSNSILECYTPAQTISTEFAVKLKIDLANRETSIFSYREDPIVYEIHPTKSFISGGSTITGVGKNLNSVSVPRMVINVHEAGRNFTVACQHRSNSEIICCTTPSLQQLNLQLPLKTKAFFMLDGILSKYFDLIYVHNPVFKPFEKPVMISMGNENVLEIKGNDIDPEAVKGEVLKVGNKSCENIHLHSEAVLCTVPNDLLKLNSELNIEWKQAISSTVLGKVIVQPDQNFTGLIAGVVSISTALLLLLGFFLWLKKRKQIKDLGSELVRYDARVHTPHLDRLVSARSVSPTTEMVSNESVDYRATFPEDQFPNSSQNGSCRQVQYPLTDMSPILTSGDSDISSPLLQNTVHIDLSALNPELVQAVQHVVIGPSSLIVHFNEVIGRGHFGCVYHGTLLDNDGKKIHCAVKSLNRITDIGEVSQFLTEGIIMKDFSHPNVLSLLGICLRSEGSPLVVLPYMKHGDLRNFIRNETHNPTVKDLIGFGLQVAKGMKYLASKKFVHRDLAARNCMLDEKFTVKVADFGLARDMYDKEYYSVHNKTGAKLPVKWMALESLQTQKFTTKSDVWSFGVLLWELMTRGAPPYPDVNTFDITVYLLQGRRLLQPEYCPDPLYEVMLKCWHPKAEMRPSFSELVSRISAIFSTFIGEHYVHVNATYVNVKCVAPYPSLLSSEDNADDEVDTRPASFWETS

With `O=C(Nc1cccc(-c2nc(-c3ccc(NC(=O)c4cccnc4)cc3Cl)no2)c1)Nc1ccc(NC(=O)C2CC2)c(C(F)(F)F)c1`, the result (with A549; in assay [3]) was Active. Further, the Activity entry in the assay on NCI-H1975 [1] was “Dose-dependent effect”. The inhibition in vivo at 150 mg/kg in the assay on NCI-H1975 [2] is 60%. In the assay with PC-9, the pIC50 is 6.30.
